Assay results reported in ChEMBL document CHEMBL1141538, “Carboxylic acid bioisosteres acylsulfonamides, acylsulfamides, and sulfonylureas as novel antagonists of the CXCR2 receptor” (Bioorg Med Chem Lett, 2008).
pIC50: −log10 of the molar value.

Tests used:
[1] = target: T1, C-X-C chemokine receptor type 2 (Homo sapiens, UniProt P25025); assay: Displacement of europium labeled-human IL8 from human cloned CXCR2 expressed in Sf9 membrane with Galphai3-beta-1-gamma-2 by DELFIA binding assay
T1 sequence (P25025 whole entry): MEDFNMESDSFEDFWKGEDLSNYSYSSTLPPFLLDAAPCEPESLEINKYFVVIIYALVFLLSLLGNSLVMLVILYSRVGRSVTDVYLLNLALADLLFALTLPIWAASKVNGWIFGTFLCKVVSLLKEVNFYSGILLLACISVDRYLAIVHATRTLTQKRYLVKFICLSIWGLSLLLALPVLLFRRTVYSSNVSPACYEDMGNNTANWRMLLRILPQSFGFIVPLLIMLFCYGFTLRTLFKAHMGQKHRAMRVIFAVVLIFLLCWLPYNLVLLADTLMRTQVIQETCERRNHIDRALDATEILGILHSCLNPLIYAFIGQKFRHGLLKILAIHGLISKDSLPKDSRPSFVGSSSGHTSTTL
How it was run: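 Lysates (40 µg/mL) incubated in triplicate with 2 nM Eu-IL-8 and compound, 90 min at room temperature. Filtered and washed, enhancement solution added, time-resolved fluorescence read at 340/612 nm with 400 µs delay. Background defined with 200 nM unlabeled human IL-8. IC50 by four-parameter logistic fit.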

[2] = target: T1, C-X-C chemokine receptor type 2; assay: Antagonist activity at human cloned CXCR2 by calcium flux FLIPR assay; type: functional
How it was run: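 Chem-1 cells carrying cloned human CXCR2 coupled to Gi/o, seeded at 5 × 10⁵ cells/mL and left to adhere overnight in DMEM without G-418. Loaded with half-strength Calcium 3 dye in HBSS/20 mM Hepes pH 7.4/2.5 mM probenecid, with compound in triplicate, 30 min at 37 °C then 30 min at room temperature. Stimulated with human IL-8 (4 nM solution added). Fluorescence 485/525 read every 2 s. IC50 from a four-parameter logistic fit.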

[3] = Plasma protein binding in rat; type: ADME, cell-free; details: read-out: PPB
[4] = Half life in iv dosed rat; type: ADME, organism-based; details: in vivo
Cytochrome P450 2C19 = Cytochrome P450 2C19 (Homo sapiens, UniProt P33261); assay: Inhibition of CYP2C19; type: ADME
Sequence of Cytochrome P450 2C19 (P33261 whole entry): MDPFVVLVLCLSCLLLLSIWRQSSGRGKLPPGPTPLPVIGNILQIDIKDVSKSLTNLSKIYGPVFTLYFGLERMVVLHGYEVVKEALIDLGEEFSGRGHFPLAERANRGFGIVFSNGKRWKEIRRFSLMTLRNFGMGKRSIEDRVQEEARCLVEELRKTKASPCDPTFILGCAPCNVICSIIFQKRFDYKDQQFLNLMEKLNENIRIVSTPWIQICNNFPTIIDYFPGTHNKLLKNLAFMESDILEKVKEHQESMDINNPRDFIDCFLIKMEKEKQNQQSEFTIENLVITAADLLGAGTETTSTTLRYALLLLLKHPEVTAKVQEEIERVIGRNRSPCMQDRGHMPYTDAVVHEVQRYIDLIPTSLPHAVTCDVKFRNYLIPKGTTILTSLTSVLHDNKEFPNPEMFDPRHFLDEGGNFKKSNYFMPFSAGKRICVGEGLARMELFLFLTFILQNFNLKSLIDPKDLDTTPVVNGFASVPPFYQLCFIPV

Rattus norvegicus [5] = assay: Reduction of hyperoxia-induced neutrophil accumulation in newborn rat at 10 mg/kg, ip after 7 days; type: functional; set-up: scale not given: the % may be the effect or the level left; details: route intraperitoneal
[6] = Clearance in iv dosed rat; type: ADME, organism-based; details: in vivo
[7] = Stability in rat liver microsomes after 10 mins; type: ADME, Microsome; details: read-out: Stability
Cytochrome P450 2C9 = Cytochrome P450 2C9 (Homo sapiens, UniProt P11712); assay: Inhibition of CYP2C9; type: ADME
Sequence of Cytochrome P450 2C9 (P11712 whole entry): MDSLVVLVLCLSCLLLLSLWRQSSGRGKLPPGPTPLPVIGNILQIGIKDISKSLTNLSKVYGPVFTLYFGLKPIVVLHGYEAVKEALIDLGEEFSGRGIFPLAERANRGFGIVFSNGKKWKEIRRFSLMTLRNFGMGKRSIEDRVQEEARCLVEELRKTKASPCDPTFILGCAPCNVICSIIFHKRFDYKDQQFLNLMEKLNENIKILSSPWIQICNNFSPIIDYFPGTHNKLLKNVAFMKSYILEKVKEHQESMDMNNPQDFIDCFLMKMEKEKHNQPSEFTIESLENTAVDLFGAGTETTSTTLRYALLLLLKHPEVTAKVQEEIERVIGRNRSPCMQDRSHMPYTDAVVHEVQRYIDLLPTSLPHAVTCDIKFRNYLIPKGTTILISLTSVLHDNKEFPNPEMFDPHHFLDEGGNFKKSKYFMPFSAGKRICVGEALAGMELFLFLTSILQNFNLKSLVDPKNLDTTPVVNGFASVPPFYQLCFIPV

Cytochrome P450 1A2 = target: T2, Cytochrome P450 1A2 (Homo sapiens, UniProt P05177); assay: Inhibition of CYP1A2; type: ADME
T2 sequence (P05177 whole entry): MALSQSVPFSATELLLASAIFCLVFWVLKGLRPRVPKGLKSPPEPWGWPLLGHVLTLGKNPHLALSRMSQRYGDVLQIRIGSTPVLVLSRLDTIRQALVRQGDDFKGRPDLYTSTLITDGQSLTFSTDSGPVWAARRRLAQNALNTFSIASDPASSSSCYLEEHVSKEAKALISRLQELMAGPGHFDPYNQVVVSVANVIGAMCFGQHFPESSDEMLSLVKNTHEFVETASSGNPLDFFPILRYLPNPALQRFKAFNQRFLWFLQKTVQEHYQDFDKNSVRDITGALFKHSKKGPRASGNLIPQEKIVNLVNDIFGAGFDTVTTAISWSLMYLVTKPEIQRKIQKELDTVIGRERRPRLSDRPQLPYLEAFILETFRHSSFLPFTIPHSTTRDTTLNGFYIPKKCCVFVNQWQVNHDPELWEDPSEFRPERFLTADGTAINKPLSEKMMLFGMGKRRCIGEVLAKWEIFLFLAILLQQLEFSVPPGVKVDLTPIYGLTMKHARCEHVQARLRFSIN

[8] = Stability in human liver microsomes after 10 mins; type: ADME, Microsome; details: read-out: Stability
Cytochrome P450 3A4 = Cytochrome P450 3A4 (Homo sapiens, UniProt P08684); assay: Inhibition of CYP3A4; type: ADME
Sequence of Cytochrome P450 3A4 (P08684 whole entry): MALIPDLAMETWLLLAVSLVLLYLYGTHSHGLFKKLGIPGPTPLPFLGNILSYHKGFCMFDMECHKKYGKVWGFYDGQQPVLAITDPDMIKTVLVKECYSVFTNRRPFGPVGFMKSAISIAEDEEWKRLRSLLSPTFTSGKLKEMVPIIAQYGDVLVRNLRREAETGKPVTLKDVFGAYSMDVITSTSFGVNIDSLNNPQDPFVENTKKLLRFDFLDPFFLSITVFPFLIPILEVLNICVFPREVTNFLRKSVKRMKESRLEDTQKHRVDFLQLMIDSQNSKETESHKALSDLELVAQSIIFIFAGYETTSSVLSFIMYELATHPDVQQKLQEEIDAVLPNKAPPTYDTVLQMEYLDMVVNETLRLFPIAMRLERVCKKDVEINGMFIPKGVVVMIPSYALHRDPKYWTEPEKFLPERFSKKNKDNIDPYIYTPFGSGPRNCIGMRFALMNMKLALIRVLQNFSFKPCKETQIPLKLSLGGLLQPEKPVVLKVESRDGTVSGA

[9] = Oral bioavailability in rat; type: ADME, organism-based; details: in vivo
Rattus norvegicus [10] = assay: Reduction of hyperoxia-induced neutrophil accumulation in newborn rat at 10 mg/kg, ip after 7 days; set-up: scale not given: the % may be the effect or the level left; details: route intraperitoneal
Cytochrome P450 2D6 = Cytochrome P450 2D6 (Homo sapiens, UniProt P10635); assay: Inhibition of CYP2D6; type: ADME
Sequence of Cytochrome P450 2D6 (P10635 whole entry): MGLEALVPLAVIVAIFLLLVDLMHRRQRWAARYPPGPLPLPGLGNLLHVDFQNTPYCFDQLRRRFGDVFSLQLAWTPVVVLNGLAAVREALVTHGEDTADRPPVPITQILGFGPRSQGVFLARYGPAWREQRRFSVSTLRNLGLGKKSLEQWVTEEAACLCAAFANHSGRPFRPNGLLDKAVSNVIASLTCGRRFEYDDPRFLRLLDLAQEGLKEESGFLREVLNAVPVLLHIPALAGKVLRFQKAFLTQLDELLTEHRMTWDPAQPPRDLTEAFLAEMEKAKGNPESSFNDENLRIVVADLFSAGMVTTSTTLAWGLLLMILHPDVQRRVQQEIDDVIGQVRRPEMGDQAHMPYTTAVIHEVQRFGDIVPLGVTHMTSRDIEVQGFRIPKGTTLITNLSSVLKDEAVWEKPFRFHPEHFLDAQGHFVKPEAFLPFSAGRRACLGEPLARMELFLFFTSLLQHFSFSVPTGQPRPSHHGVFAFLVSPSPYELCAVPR

Row | Compound | pIC50 [1] | other results
1 | N#Cc1ccc2[nH]c(-c3ccc(F)cc3)c(CCCC(=O)NS(=O)(=O)N3CCOCC3)c2c1 | 6.82 | 
2 | Cc1cc2[nH]c(-c3ccc(F)cc3)c(CCCC(=O)NS(=O)(=O)N(C)C)c2cc1C#N | 7.62 | 
3 | N#Cc1ccc2[nH]c(-c3ccc(F)cc3)c(CCNC(=O)NS(=O)(=O)c3ccc(F)cc3)c2c1 | 6.28 | 
4 | N#Cc1ccc2[nH]c(-c3ccc(F)cc3)c(CCNC(=O)NS(=O)(=O)c3ccccc3)c2c1 | 6.85 | 
5 | CC(C)S(=O)(=O)NC(=O)CCCc1c(-c2ccc(F)cc2)[nH]c2ccc(C#N)cc12 | 6.66 | 
6 | CS(=O)(=O)NC(=O)CCCc1c(-c2ccc(F)cc2)[nH]c2ccc(Br)cc12 | 6.77 | 
7 | CCS(=O)(=O)NC(=O)CCCc1c(-c2ccc(F)cc2)[nH]c2ccc(C#N)cc12 | 7.19 | 
8 | N#Cc1ccc2[nH]c(-c3ccc(F)cc3)c(CCCC(=O)NS(=O)(=O)c3ccccc3)c2c1 | 6.59 | 
9 | N#Cc1ccc2[nH]c(-c3ccc(F)cc3)c(CCCC(=O)NS(=O)(=O)C(F)(F)F)c2c1 | 7.06 | pIC50 [2]: 7.15
10 | CN(C(=O)CCCc1c(-c2ccc(F)cc2)[nH]c2ccc(C#N)cc12)S(C)(=O)=O | < 5.70 | 
11 | CCCS(=O)(=O)NC(=O)CCCc1c(-c2ccc(F)cc2)[nH]c2ccc(C#N)cc12 | 5.89 | 
12 | Cc1cc2[nH]c(-c3ccc(F)cc3)c(CCCC(=O)NS(C)(=O)=O)c2cc1C#N | 7.72 | 
13 | CN(C)S(=O)(=O)NC(=O)CCCc1c(-c2ccc(F)cc2)[nH]c2ccc(C#N)cc12 | 7.30 | fraction unbound [3]: < 0.01; half-life [4]: 2.7 h; pIC50 (Cytochrome P450 2C19): < 5.30; Activity (Rattus norvegicus [5]): 50%; clearance [6]: 3.8 mL/min/kg; remaining at 10 min [7]: 100%; pIC50 (Cytochrome P450 2C9): 5.88; pIC50 (Cytochrome P450 1A2): < 5.30; pIC50 [2]: 8.30; remaining at 10 min [8]: 76.8%; pIC50 (Cytochrome P450 3A4): < 5.30; bioavailability [9]: 107%; Activity (Rattus norvegicus [10]): 50%; pIC50 (Cytochrome P450 2D6): < 5.30
14 | COc1cc2[nH]c(-c3ccc(F)cc3)c(CCCC(=O)NS(C)(=O)=O)c2cc1C#N | 6.80 | 
15 | N#Cc1ccc2[nH]c(-c3ccc(F)cc3)c(CCCC(=O)NS(=O)(=O)Nc3ccccc3)c2c1 | 6.06 | 
16 | CS(=O)(=O)NC(=O)NCCc1c(-c2ccc(F)cc2)[nH]c2ccc(Br)cc12 | 6.60 | pIC50 [2]: 7.05
17 | N#Cc1ccc2[nH]c(-c3ccc(F)cc3)c(CCNC(=O)NS(=O)(=O)c3ccccc3Cl)c2c1 | 6.40 | 
18 | CS(=O)(=O)NC(=O)CCCc1c(-c2ccc(F)cc2)[nH]c2ccc(C#N)cc12 | 7.14 | pIC50 [2]: 7.49

Further lines, with some results ahead:

Row | pIC50 [1] | Compound | other results
19 | 7.24 | COc1cc2[nH]c(-c3ccc(F)cc3)c(CCCC(=O)NS(=O)(=O)N(C)C)c2cc1C#N | 
20 | 6.19 | CS(=O)(=O)NC(=O)NCCc1c(-c2ccc(F)cc2)[nH]c2ccc(C#N)cc12 | 
21 | 6.92 | O=C(NCCc1c(-c2ccc(F)cc2)[nH]c2ccc(Br)cc12)NS(=O)(=O)c1ccccc1 | pIC50 [2]: 8.40
22 | 6.92 | CNS(=O)(=O)NC(=O)CCCc1c(-c2ccc(F)cc2)[nH]c2ccc(C#N)cc12 | pIC50 [2]: 7.85
23 | 7.18 | N#Cc1ccc2[nH]c(-c3ccc(F)cc3)c(CCCC(=O)NS(N)(=O)=O)c2c1 | 
24 | 5.96 | CCCCNS(=O)(=O)NC(=O)CCCc1c(-c2ccc(F)cc2)[nH]c2ccc(C#N)cc12 | 
25 | 6.59 | COCCNS(=O)(=O)NC(=O)CCCc1c(-c2ccc(F)cc2)[nH]c2ccc(C#N)cc12 | 
26 | 5.96 | CCN(CC)S(=O)(=O)NC(=O)CCCc1c(-c2ccc(F)cc2)[nH]c2ccc(C#N)cc12 | 
27 | 5.85 | N#Cc1ccc2[nH]c(-c3ccc(F)cc3)c(CCCC(=O)NS(=O)(=O)Cc3ccccc3)c2c1 | 
